Activity calls are given as the source filed them. No cut-off for these calls is given here.
Columns and labels:
[1] = target: T1, L-lactate dehydrogenase A chain (Homo sapiens, UniProt P00338); experiment: Binding affinity to 6-His-tagged human LDHA (2 to 322 amino acid residue) expressed in Escherichia coli BL21 (DE3) cells by SPR analysis
[2] = target: T1, L-lactate dehydrogenase A chain; experiment: Inhibition of full length human recombinant LDHA expressed in Escherichia coli BL21 (DE3) cells after 10 mins by spectrophotometric analysis
[3] = target: T1, L-lactate dehydrogenase A chain; experiment: Binding affinity to 6-His-tagged human LDHA (2 to 322 amino acid residue) expressed in Escherichia coli BL21 (DE3) cells by NMR analysis in presence of NADH
[4] = target: T1, L-lactate dehydrogenase A chain; experiment: Binding affinity to 6-His-tagged human LDHA (2 to 322 amino acid residue) expressed in Escherichia coli BL21 (DE3) cells by NMR analysis in presence of NAD+
Outline: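 Ligand-observed NMR at 298 K, 600 MHz, in 100 mM HEPES pH 7.5, 2 mM TCEP, 0.02% sodium azide, with 1 mM NAD⁺ present. Binding was detected by WaterLOGSY and T₁ρ-filtered 1D spectra (LDHA 40−48 μM monomer). […] Single experiment.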

[5] = target: L-lactate dehydrogenase B chain (Homo sapiens, UniProt P07195); experiment: Inhibition of human recombinant LDHB (2 to 334 amino acid residue) expressed in Escherichia coli BL21 (DE3) cells after 10 mins by spectrophotometric analysis
L-lactate dehydrogenase B chain, sequence (P07195 whole entry, the tested form may be a part): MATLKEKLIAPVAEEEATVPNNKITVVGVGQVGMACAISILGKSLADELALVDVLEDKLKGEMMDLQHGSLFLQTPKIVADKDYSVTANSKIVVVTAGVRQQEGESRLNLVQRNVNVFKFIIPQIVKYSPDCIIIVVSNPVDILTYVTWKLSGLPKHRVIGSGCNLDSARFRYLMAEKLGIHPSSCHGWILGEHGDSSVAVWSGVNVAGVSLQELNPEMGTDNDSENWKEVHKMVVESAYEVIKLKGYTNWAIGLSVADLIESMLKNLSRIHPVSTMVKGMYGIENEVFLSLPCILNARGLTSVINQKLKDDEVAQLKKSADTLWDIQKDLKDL

SMILES	Kd ([1]; read-out: Kd)	IC50 [2]	Kd ([3]; read-out: Kd)	other results
Cc1nc2ccc(NC(=O)CCNC(N)=O)cc2s1				Kd ([3]; bl21-de3): Active
COc1ccc(CC(C(=O)O)C(=O)O)cc1	1100 µM	> 500 µM	240 µM	
NC(=O)C1=CN([C@@H]2O[C@H](COP(=O)(O)O)[C@@H](O)[C@H]2O)C=CC1		> 500 µM	4000 µM	Kd ([1]; bl21-de3): Not Active
O=C(O)CC(=O)O [MALONIC ACID]			5000 µM	
NC(=O)C1=CN([C@@H]2O[C@H](COP(=O)(O)OP(=O)(O)OC[C@H]3O[C@@H](n4cnc5c(N)ncnc54)[C@H](O)[C@@H]3O)[C@@H](O)[C@H]2O)CCC1	12.8 µM	132 µM		Activity [4]: Active; IC50 [5]: 9.4 µM
Nc1ncnc2c1ncn2[C@@H]1O[C@H](COP(=O)(O)O)[C@@H](O)[C@H]1O [ADENOSINE PHOSPHATE]		> 500 µM	650 µM	Kd ([1]; bl21-de3): Not Active
O=C(O)c1ccc2ccccc2c1O [CARBOXYNAPHTHOL]		> 500 µM	640 µM	Kd ([1]; bl21-de3): Not Active
CCCSc1nc2ccc(NC(=O)CCNC(N)=O)cc2s1	35 µM	> 500 µM		Kd ([3]; bl21-de3): Active
c1cncc(-c2nc3ccccc3[nH]2)c1		> 500 µM	1400 µM	Kd ([1]; bl21-de3): Not Active
O=c1[nH]n(-c2ccccc2)c2ncccc12	1600 µM	> 500 µM	300 µM	
Cc1nc2ccc(NC(=O)CCC(=O)O)cc2s1	500 µM	> 500 µM	540 µM	
O=C(O)c1nsnc1O		450 µM		Kd ([1]; bl21-de3): Not Active; IC50 [5]: 7.8 µM
NS(=O)(=O)c1ccc(O)c2ccccc12		> 500 µM	400 µM	Kd ([1]; bl21-de3): Not Active
CCCSc1nc2ccc(NC(=O)CCC(=O)O)cc2s1	40 µM	> 500 µM	92 µM	
O=C(O)c1cc2c(C(F)(F)F)cc(-c3ccccc3)cc2n1O		> 500 µM	> 9 µM	
COCCNc1ncnc2ccccc12	3000 µM	> 500 µM	2400 µM	
CC(=O)Nc1ccc2nc(C)sc2c1	790 µM	> 500 µM		
Clc1ccccc1-c1nnn[nH]1				Kd ([1]; bl21-de3): Not Active

More lines, in order of falling IC50 [2], values ahead:

Kd ([1]; read-out: Kd)	IC50 [2]	Kd ([3]; read-out: Kd)	SMILES	other results
3.2 µM	86.2 µM		Cc1nc2ccc(NC(=O)CCNC(=O)NCCOc3ccc(CCC(=O)O)cc3)cc2s1	
1.2 µM	29.5 µM		Cc1nc2ccc(NC(=O)CCNC(=O)NCCc3ccc(OC(C(=O)O)C(=O)O)cc3)cc2s1	
0.18 µM	7.4 µM		CCCSc1nc2ccc(NC(=O)CCNC(=O)NCCc3ccc(OC(C(=O)O)C(=O)O)cc3)cc2s1	
	4.2 µM		Cc1nc2ccc(NC(=O)CCNC(=O)NCCOc3ccc(CC(C(=O)O)C(=O)O)cc3)cc2s1	
0.046 µM	3.1 µM		CCCSc1nc2ccc(NC(=O)CCNC(=O)NCCOc3ccc(CC(C(=O)O)C(=O)O)cc3)cc2s1	
	1.9 µM		Cc1nc2ccc(NC(=O)CCNC(=O)NCCc3ccc(CC(C(=O)O)C(=O)O)cc3)cc2s1	
	0.5 µM		Cc1nc2ccc(NC(=O)CCNC(=O)CCCc3ccc(CC(C(=O)O)C(=O)O)cc3)cc2s1	
0.06 µM	0.29 µM		CCCSc1nc2ccc(NC(=O)CCNC(=O)NCCc3ccc(CC(C(=O)O)C(=O)O)cc3)cc2s1	
0.008 µM	0.27 µM		CCCSc1nc2ccc(NC(=O)CCNC(=O)CCCc3ccc(CC(C(=O)O)C(=O)O)cc3)cc2s1	

Reference: ChEMBL document CHEMBL2057123, “Design and synthesis of novel lactate dehydrogenase A inhibitors by fragment-based lead generation” (J Med Chem, 2012)
